Data from ChEMBL document CHEMBL1133040, “Activity-guided isolation of constituents of Cerbera manghas with antiproliferative and antiestrogenic activities” (Bioorg Med Chem Lett, 2000).
Values after ≈ are worked out from the molar mass of the structure shown.

Columns and labels:
Format in all cases: functional, cell-based
Col2 = assay: Inhibition of Col2 human colon cancer cell proliferation
How it was run: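 Col2 human colon cancer cells grown in MEME with 10% NAA, antibiotic-antimycotic and 10% FBS at 37 °C, 5% CO2. Exponentially growing cells seeded onto compounds dissolved in DMSO and grown 3 days at 37 °C. Cells TCA-fixed, stained with 0.4% sulforhodamine B in 1% acetic acid, dye solubilized in 0.1 M Tris, A515 read. % growth computed against day-0 and DMSO-control absorbances.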

Ishikawa [1] = assay: Antiestrogenic effects in Ishikawa cells; settings: Homo sapiens
Ishikawa [2] = assay: Inhibition of Ishikawa cell proliferation
Ishikawa [3] = assay: Inhibition of antiestrogenic response in Ishikawa cells
[4] = Homo sapiens, Ishikawa, read-out: IC50

| Structure (SMILES) | IC50 (Col2) | IC50 (Ishikawa [1]) | IC50 (Ishikawa [2]; ishikawa) | IC50 (Ishikawa [3]; ishikawa) | IC50 (Ishikawa [2]; [4]) | IC50 (Ishikawa [3]; [4]) |
| --- | --- | --- | --- | --- | --- | --- |
| COc1cc(C[C@H]2COC(c3ccc(O)c(OC)c3)[C@@]2(O)CO)ccc1O (stereo partly drawn) | > 10 µg/mL | > 10 µg/mL | – | – | – | – |
| CO[C@@H]1[C@@H](O)[C@H](C)O[C@@H](OC2CC[C@@]3(C)[C@H](CC[C@@H]4[C@@H]3C3OC3[C@]3(C)[C@H](C5=CC(=O)OC5)CC[C@]43O)C2)[C@@H]1O (stereo in doubt; 1) | – | – | 0.015 µg/mL (≈ 0.0273 µM) | 0.0042 µg/mL (≈ 0.00765 µM) | – | – |
| CO[C@@H]1[C@@H](O)[C@H](C)O[C@@H](OC2CC[C@@]3(C)[C@H](CC[C@@H]4[C@@H]3C3OC3[C@]3(C)[C@H](C5=CC(=O)OC5)CC[C@]43O)C2)[C@@H]1O (stereo in doubt; 2) | ≤ 5 µg/mL | ≤ 5 µg/mL | – | – | 0.02 µg/mL (≈ 0.0365 µM) | 0.008 µg/mL (≈ 0.0146 µM) |
